# Published values collected from several papers.
# Each line is one published result; the experiments were not run side by side.
# FLT3 D835H: Receptor-type tyrosine-protein kinase FLT3 (FLT3, Homo sapiens, UniProt P36888, D835H)
# FLT3 autoinhibited: Receptor-type tyrosine-protein kinase FLT3, autoinhibited (FLT3, Homo sapiens, UniProt P36888)
# FLT3 N841I: Receptor-type tyrosine-protein kinase FLT3 (FLT3, Homo sapiens, UniProt P36888, N841I)
# FLT3 D835V: Receptor-type tyrosine-protein kinase FLT3 (FLT3, Homo sapiens, UniProt P36888, D835V)
# FLT3 R834Q: Receptor-type tyrosine-protein kinase FLT3 (FLT3, Homo sapiens, UniProt P36888, R834Q)
# FLT3: Receptor-type tyrosine-protein kinase FLT3 (FLT3, Homo sapiens, UniProt P36888)
# FLT3 D835Y: Receptor-type tyrosine-protein kinase FLT3 (FLT3, Homo sapiens, UniProt P36888, D835Y)
Structure (SMILES),target,test,conditions,remaining binding
O=C(NCCCN1CCOCC1)c1ccc(Nc2nccc(-c3cc4ccccc4s3)n2)cc1,"Receptor-type tyrosine-protein kinase FLT3 (FLT3, Homo sapiens, UniProt P36888, ITD)","binding, competition with immobilised ligand",1 µM,50%
COc1cnc(Nc2cccc(S(N)(=O)=O)c2)nc1N1CCN(c2ccccc2)CC1,FLT3 D835H,"binding, competition with immobilised ligand",1 µM,94%
O=C(c1ccc(Nc2ncc(Cl)c(-c3ccc(Cl)s3)n2)cc1)N1CCC(N2CCCC2)CC1,FLT3 autoinhibited,"binding, competition with immobilised ligand",1 µM,1.8%
COc1ncc2cc3ccccc3nc2c1C#N,FLT3 N841I,"cell-free assay, competition with immobilised ligand",5 µM,100%
C[C@@H]1CCN(c2nccc(-c3cnn4ncccc34)n2)C1,FLT3 autoinhibited,binding,1 µM,78%
c1cncc(-c2cccc(Nc3nccc(NC4CCCCC4)n3)c2)c1,FLT3 D835V,"binding, competition with immobilised ligand",10 µM,0%
CO[C@H]1CC[C@H](CNc2ccc(S(=O)(=O)NC(=O)c3ccc(N4CCN(CC5=C(c6ccc(Cl)cc6)CC(C)(C)CC5)CC4)cc3Oc3cnc4[nH]ccc4c3)cc2[N+](=O)[O-])CC1,FLT3 D835V,"cell-free assay, competition with immobilised ligand",1 µM,100%
COc1cnc(Nc2cccc(S(N)(=O)=O)c2)nc1N1CCN(c2ccccc2)C(=O)C1,FLT3 R834Q,"binding, competition with immobilised ligand",1 µM,77%
CCc1ccccc1C(=O)Nc1n[nH]c2c(C)c(F)c(C3C(C#N)=C(C)N(C)C(C)=C3C#N)cc12,FLT3 autoinhibited,"cell-free assay, competition with immobilised ligand",1 µM,88%
C=CC(=O)N1CCC(C(=O)NCC(=O)N2CCN(c3nc(-c4cnc(N)nc4C(F)F)nc(N4CCOCC4)n3)CC2)CC1,FLT3 R834Q,"binding, competition with immobilised ligand",1 µM,84%
CN(CCCC(F)(F)F)c1nccc(-c2cnn3ncccc23)n1,FLT3 autoinhibited,binding,1 µM,100%
Cn1nc(C(=O)NCc2ccc(C(=O)O)cc2)cc1-c1ccc2[nH]ccc2c1,FLT3 N841I,"cell-free assay, competition with immobilised ligand",0.1 µM,100%
CCN1CCN(Cc2ccc(C(=O)Nc3ccc(C)c(Oc4ccc5c(c4)CC(=O)N5)c3)cc2C(F)(F)F)CC1,FLT3,"binding, competition with immobilised ligand",1 µM,41%
O=C(NCCCN1CCOCC1)c1ccc(Nc2ncc(Cl)c(-c3ccc(Cl)s3)n2)cc1,FLT3 R834Q,"binding, competition with immobilised ligand",1 µM,7.4%
N[C@H]1CCN(c2nccc(-c3cnn4ncccc34)n2)C1,FLT3 D835H,binding,1 µM,92%
C[C@@H](c1ccc(-n2cnc3c(N)ncnc32)cc1)N1CCc2nn(C)c(Cc3ccccc3)c2C1=O,FLT3 D835V,"binding, competition with immobilised ligand",0.1 µM,87%
Cc1cc(-n2nc(Cc3cc(F)cc(C(F)(F)F)c3)nc2C)ccc1C(N)=O,FLT3 autoinhibited,"cell-free assay, competition with immobilised ligand",1 µM,100%
O=C(c1ccc(Nc2ncc(Cl)c(-c3cc4ccccc4s3)n2)cc1)N1CCC(N2CCCC2)CC1,"Receptor-type tyrosine-protein kinase FLT3 (FLT3, Homo sapiens, UniProt P36888, K663Q)","binding, competition with immobilised ligand",1 µM,3.4%
O=c1nc(-c2ccccn2)sc2ccccc12,FLT3 R834Q,"binding, competition with immobilised ligand",1 µM,100%
O=C(Nc1c[nH]nc1C(=O)NC1CCNCC1)c1cc(F)cc(F)c1,FLT3 D835H,"binding, competition with immobilised ligand",1 µM,100%
CN(C)c1ncc(F)c(-c2cnn3ncccc23)n1,FLT3 N841I,binding,1 µM,75%
CNC(=O)[C@@H]1CC[C@@H](n2c(-c3ccc4cnccc4c3)nc3ccc(C(=O)NCc4cccc(C(N)=O)c4)cc32)C1,FLT3 autoinhibited,"binding, competition with immobilised ligand",1 µM,91%
O=C(c1ccc(Nc2nccc(-c3cc4ccccc4s3)n2)cc1)N1CCC(N2CCCC2)CC1,FLT3 N841I,"binding, competition with immobilised ligand",1 µM,3.6%
CN([C@@H]1CCc2c(CC(=O)O)c3cc(S(C)(=O)=O)ccc3n2C1)S(=O)(=O)c1ccc(F)cc1,FLT3 D835V,"cell-free assay, competition with immobilised ligand",1 µM,99%
F[C@@H]1CCN(c2nccc(-c3cnn4ncccc34)n2)C1,FLT3 D835Y,binding,1 µM,61%
CCS(=O)(=O)c1cc2cc(C[C@@](O)(CC(C)(C)c3ccc(F)cc3C(N)=O)C(F)(F)F)[nH]c2cn1,FLT3 D835Y,"cell-free assay, competition with immobilised ligand",1 µM,99%
Cc1cnn2ncc(-c3ccnc(N(C)C)n3)c2c1,FLT3,binding,1 µM,98%
O=C(NCc1ncc(C(F)(F)F)cc1Cl)c1ccc2c(c1)C1(CCS(=O)(=O)CC1)[C@H](C1CC1)N2S(=O)(=O)c1ccc(F)cc1,FLT3 D835H,"cell-free assay, competition with immobilised ligand",1 µM,92%
Nc1ncc2c(n1)-c1c([nH]c3ccc(C#CC4CC4)cc13)CCCC2,FLT3 D835H,"binding, competition with immobilised ligand",1 µM,88%
O=C(NCC1CCOCC1)c1n[nH]cc1NC(=O)c1c(F)cccc1F,FLT3 autoinhibited,"binding, competition with immobilised ligand",1 µM,78%
c1cnn2ncc(-c3ccnc(N4CCC45COC5)n3)c2c1,FLT3 autoinhibited,binding,1 µM,58%
